From ChEMBL document CHEMBL1208768, “Synthesis, selective anti-Helicobacter pylori activity, and cytotoxicity of novel N-substituted-2-oxo-2H-1-benzopyran-3-carboxamides” (Bioorg Med Chem Lett, 2010)
≈ marks a conversion by molar mass, not a printed value. Calls of active or inactive are those of the source. The rule behind the calls is not given here.

Legend:
[1] = tested on: Staphylococcus haemolyticus; experiment: Antibacterial activity against Staphylococcus haemolyticus after 18 to 22 hrs by broth microdilution method; type: functional
Procedure, shortened: (§1)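 Clinical respiratory-tract isolates from patients, subcultured for purity and identified conventionally. Broth microdilution per NCCLS in Mueller–Hinton II broth; each plate had growth controls (bacteria, no compound) and medium-only controls. Incubation 18–22 h at 35 °C. MIC taken as the lowest concentration giving complete growth inhibition by unaided eye.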

Staphylococcus hominis = experiment: Antibacterial activity against Staphylococcus hominis after 18 to 22 hrs by broth microdilution method; type: functional; procedure, shortened: as §1
Staphylococcus aureus = experiment: Antibacterial activity against Staphylococcus aureus after 18 to 22 hrs by broth microdilution method; type: functional; procedure, shortened: as §1
Klebsiella oxytoca = experiment: Antibacterial activity against Klebsiella oxytoca after 18 to 22 hrs by broth microdilution method; type: functional; procedure, shortened: as §1
Klebsiella pneumoniae = experiment: Antibacterial activity against Klebsiella pneumoniae after 18 to 22 hrs by broth microdilution method; type: functional; procedure, shortened: as §1
[Candida] sake = Antifungal activity against Candida sake after 24 hrs by broth microdilution method; type: functional; conditions: Fermentozyma sake
Procedure, shortened: (§2)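 Candida isolates from respiratory-tract specimens, tested by NCCLS broth microdilution in Sabouraud dextrose broth. Serial compound dilutions inoculated to 10³/mL, with fungus-only and medium-only controls. Incubated 24 h at 37 °C. MIC was the lowest concentration with complete visible growth inhibition.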

Helicobacter pylori [2] = experiment: Antibacterial activity against metronidazole-resistant Helicobacter pylori isolate 8 after 72 hrs by agar dilution method; type: functional; conditions: isolate 8, 72 h
Procedure, shortened: (§3)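 H. pylori clinical isolates (ATCC 43504 control each session) stored at -80 °C and subcultured twice on Columbia agar with 10% horse serum and 0.25% yeast extract. Suspensions of 0.5 McFarland were spotted by Steer's replicator at about 5 × 10⁵ CFU/spot onto agar with twofold compound dilutions. Plates were incubated 72 h at 37 °C in 10% CO₂. MIC was the lowest concentration without visible growth.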

Pichia kudriavzevii = experiment: Antifungal activity against Candida krusei after 24 hrs by broth microdilution method; type: functional; procedure, shortened: as §2
Proteus vulgaris = experiment: Antibacterial activity against Proteus vulgaris after 18 to 22 hrs by broth microdilution method; type: functional; procedure, shortened: as §1
AGS [3] = experiment: Antiinflammatory activity in human AGS cells assessed as inhibition of IL-8 production at 5 ug/mL after 24 hrs; type: functional, cell-based
Procedure, shortened: (§4)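 AGS gastric adenocarcinoma cells were grown in F-12K with 10% FBS. They were seeded at 1 × 10⁵/mL for 24 h, preincubated 1 h with compound at 5 or 0.5 µg/mL, then exposed to H. pylori.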

Helicobacter pylori [4] = experiment: Antibacterial activity against Helicobacter pylori ATCC 43504 clinical isolates after 72 hrs by agar dilution method; type: functional; conditions: ATCC 43504, 72 h
Procedure, shortened: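 Agar dilution per NCCLS. Twenty clinical strains from duodenal ulcer or gastritis patients, with ATCC 43504 as control in each session, were subcultured twice on Columbia agar plus 10% horse serum and 0.25% yeast extract (72 h, 37 °C, 10% CO₂). Inoculum of 0.5 McFarland in Wilkins Chalgren broth, about 5 × 10⁵ CFU/spot by Steer's replicator. Plates held twofold compound dilutions down to 0.0039 µg/mL and were incubated 72 h at 37 °C, 10% CO₂. MIC was the lowest concentration inhibiting visible growth.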

Citrobacter freundii = experiment: Antibacterial activity against Citrobacter freundii after 18 to 22 hrs by broth microdilution method; type: functional; procedure, shortened: as §1
Helicobacter pylori [5] = experiment: Antibacterial activity against metronidazole-resistant Helicobacter pylori isolate 18 after 72 hrs by agar dilution method; type: functional; conditions: isolate 18, 72 h; procedure, shortened: as §3
Klebsiella aerogenes = experiment: Antibacterial activity against Enterobacter aerogenes after 18 to 22 hrs by broth microdilution method; type: functional; procedure, shortened: as §1
Enterobacter = experiment: Antibacterial activity against Enterobacter after 18 to 22 hrs by broth microdilution method; type: functional; procedure, shortened: as §1
Helicobacter pylori [6] = experiment: Antibacterial activity against metronidazole-resistant Helicobacter pylori isolate 20 after 72 hrs by agar dilution method; type: functional; conditions: isolate 20, 72 h; procedure, shortened: as §3
Helicobacter pylori [7] = experiment: Antibacterial activity against metronidazole-resistant Helicobacter pylori NCTC 11637 after 72 hrs by agar dilution method; type: functional; conditions: NCTC 11637, 72 h; procedure, shortened: as §3
Helicobacter pylori [8] = experiment: Antibacterial activity against metronidazole-resistant Helicobacter pylori isolate 1 after 72 hrs by agar dilution method; type: functional; conditions: isolate 1, 72 h; procedure, shortened: as §3
Candida albicans = experiment: Antifungal activity against Candida albicans after 24 hrs by broth microdilution method; type: functional; procedure, shortened: as §2
Enterococcus faecalis = experiment: Antibacterial activity against Streptococcus faecalis after 18 to 22 hrs by broth microdilution method; type: functional; procedure, shortened: as §1
[9] = tested on: Staphylococcus epidermidis; experiment: Antibacterial activity against Staphylococcus epidermidis after 18 to 22 hrs by broth microdilution method; type: functional; procedure, shortened: as §1
AGS [10] = experiment: Antiinflammatory activity in human AGS cells assessed as inhibition of IL-8 production at 0.5 ug/mL after 24 hrs; type: functional, cell-based; procedure, shortened: as §4
Escherichia coli = experiment: Antibacterial activity against Escherichia coli after 18 to 22 hrs by broth microdilution method; type: functional; procedure, shortened: as §1

Row | Compound | MIC [1] [µg/mL] | MIC (Staphylococcus hominis) [µg/mL] | MIC (Staphylococcus aureus) [µg/mL] | MIC (Klebsiella oxytoca) [µg/mL] | MIC (Klebsiella pneumoniae) [µg/mL] | MIC ([Candida] sake) [µg/mL] | MIC (Helicobacter pylori [2]) [µg/mL] | MIC (Pichia kudriavzevii) [µg/mL] | MIC (Proteus vulgaris) [µg/mL] | inhibition (AGS [3]) | MIC50 (Helicobacter pylori [4]) [µg/mL] | MIC90 (Helicobacter pylori [4]) [µg/mL] | MIC (Citrobacter freundii) [µg/mL] | MIC (Helicobacter pylori [5]) [µg/mL] | MIC (Klebsiella aerogenes) [µg/mL] | MIC (Enterobacter) [µg/mL] | MIC (Helicobacter pylori [6]) [µg/mL] | MIC (Helicobacter pylori [7]) [µg/mL] | MIC (Helicobacter pylori [8]) [µg/mL] | MIC (Candida albicans) [µg/mL] | further results
1 | CCOC(=O)c1ccc(NC(=O)c2cc3cc(Br)cc(Br)c3oc2=O)cc1 | > 128 | > 128 | > 128 | > 128 | > 128 | > 128 | 64 (≈ 129 µM) | > 128 | > 128 | inactive | 64 (≈ 129 µM) | 64 (≈ 129 µM) | > 128 | 64 (≈ 129 µM) | > 128 | > 128 | 64 (≈ 129 µM) | 64 (≈ 129 µM) | 64 (≈ 129 µM) | > 128 | MIC (Enterococcus faecalis): > 128 µg/mL; MIC [9]: > 128 µg/mL; inhibition (AGS [10]): inactive; MIC (Escherichia coli): > 128 µg/mL
2 | O=C(O)c1ccc(NC(=O)c2cc3cc(Br)cc(Br)c3oc2=O)cc1 | > 128 | > 128 | > 128 | > 128 | > 128 | > 128 | 16 (≈ 34.3 µM) | > 128 | > 128 | inactive | 16 (≈ 34.3 µM) | 16 (≈ 34.3 µM) | > 128 | 16 (≈ 34.3 µM) | > 128 | > 128 | 16 (≈ 34.3 µM) | 16 (≈ 34.3 µM) | 16 (≈ 34.3 µM) | > 128 | MIC (Enterococcus faecalis): > 128 µg/mL; MIC [9]: > 128 µg/mL; inhibition (AGS [10]): inactive; MIC (Escherichia coli): > 128 µg/mL
3 | CCOC(=O)N1CCC(NC(=O)c2cc3cc(Br)ccc3oc2=O)CC1 | > 128 | > 128 | > 128 | > 128 | > 128 | > 128 | 64 (≈ 151 µM) | > 128 | > 128 | inactive | 64 (≈ 151 µM) | 64 (≈ 151 µM) | > 128 | 32 (≈ 75.6 µM) | > 128 | > 128 | 32 (≈ 75.6 µM) | 64 (≈ 151 µM) | 32 (≈ 75.6 µM) | > 128 | MIC (Enterococcus faecalis): > 128 µg/mL; MIC [9]: > 128 µg/mL; inhibition (AGS [10]): inactive; MIC (Escherichia coli): > 128 µg/mL
4 | CCOC(=O)N1CCC(NC(=O)c2cc3ccccc3oc2=O)CC1 | > 128 | > 128 | > 128 | > 128 | > 128 | > 128 | > 128 | > 128 | > 128 | inactive | > 128 | > 128 | > 128 | 128 (≈ 372 µM) | > 128 | > 128 | > 128 | > 128 | 128 (≈ 372 µM) | > 128 | MIC (Enterococcus faecalis): > 128 µg/mL; MIC [9]: > 128 µg/mL; inhibition (AGS [10]): inactive; MIC (Escherichia coli): > 128 µg/mL
5 | COc1ccc2cc(C(=O)Nc3ccc(C(=O)O)cc3)c(=O)oc2c1 | > 128 | > 128 | > 128 | > 128 | > 128 | > 128 | > 128 | > 128 | > 128 | inactive | > 128 | > 128 | > 128 | > 128 | > 128 | > 128 | > 128 | > 128 | > 128 | > 128 | MIC (Enterococcus faecalis): > 128 µg/mL; MIC [9]: > 128 µg/mL; inhibition (AGS [10]): inactive; MIC (Escherichia coli): > 128 µg/mL
6 | Cc1ncc([N+](=O)[O-])n1CCO [METRONIDAZOLE] |  |  |  |  |  |  | 64 (≈ 374 µM) |  |  |  | 2 (≈ 11.7 µM) | 128 (≈ 748 µM) |  | 128 (≈ 748 µM) |  |  | 128 (≈ 748 µM) | 128 (≈ 748 µM) | 64 (≈ 374 µM) |  | 
